The test system of series [1] is Plasmodium falciparum. Kind of series: Antiplasmodial activity against synchronized chloroquine-sensitive Plasmodium falciparum D6 infected in NMRI mice (Mus musculus) RBC assessed as inhibition of hemozoin formation at 10 nM after 24 hrs by colorimetric analysis. The format is functional, organism-based. Put shortly:
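D6 cultures synchronized with sorbitol, held at 1% hematocrit, drug-treated 24 h at 37 °C. Parasites freeze-thawed, then lysed 30 min at 37 °C in saponin/Triton X-100 buffer. Hemozoin pelleted at 215,000 g, washed with acetone and PBS, dissolved 2 h in 0.2 N NaOH. Heme read at A400 (ε 91,000 cm-1M-1) and expressed per parasitized erythrocyte. A 0 h culture gave the baseline.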

Series [2] deals with Plasmodium berghei. Kind of series: Antiplasmodial activity against Plasmodium berghei infected in NMRI mice (Mus musculus) assessed as parasitaemia level at 30 mg/kg, perorally administered as single dose measured after 3 days relative to control. Format: functional. The note with it: route oral. Put shortly: (§1)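 P. berghei blood diluted in saline to 10^8 parasitized erythrocytes/mL; 0.2 mL given i.v. to groups of 3 female NMRI mice (controls 5). Compounds dosed at 10 ml/kg either once on day 1 (oral gavage or subcutaneous) or orally at 4, 24, 48, 72 h post-infection. Parasitemia read by FACS on 100,000 RBCs from tail blood on day 3 (single dose) or day 4 (quadruple dose). Activity = % reduction versus control mean. Survival monitored to 30 days.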

The next series deals with Mus musculus. Briefly: Toxicity in NMRI mouse at 30 mg/kg, po administered as single dose. The format is organism-based. The note with it: in vivo. The arrangement: dose 30 mg/kg, route oral.
In series [3] the test system is Plasmodium berghei. Briefly: Antiplasmodial activity against Plasmodium berghei infected in NMRI mice (Mus musculus) assessed as survival rate at 30 mg/kg, perorally administered as 4 consecutive doses measured post last dose. The format is functional. The settings on record: route oral. Put shortly: as §1
The test system of series [4] is Plasmodium berghei. Kind of series: Antiplasmodial activity against Plasmodium berghei infected in NMRI mice (Mus musculus) assessed as survival rate at 46 mg/kg, perorally administered as 4 consecutive doses measured post last dose. Format: functional. The settings on record: route oral. In short, it runs like this:
as §1

Series [5] deals with Plasmodium falciparum. Briefly: Antiplasmodial activity against chloroquine-sensitive Plasmodium falciparum D6 early trophozoites infected in NMRI mice (Mus musculus) RBC assessed as inhibition of hemozoin formation at 50 nM after 24 hrs by microscopic analysis. The format is functional, organism-based. In short, it runs like this:
(§2)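 Ring-stage D6 parasites synchronized with 5% sorbitol, suspended at 1% hematocrit and drug added from 1 mM stock. Incubated 24 h at 37 °C under 5% O2/5% CO2/90% N2 alongside a no-drug control. Giemsa-stained smears were used for parasitemia and for microscopic examination of hemozoin and parasite morphology.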

The test system of series [6] is Plasmodium berghei. Kind of series: Antiplasmodial activity against Plasmodium berghei infected in NMRI mice (Mus musculus) assessed as parasitaemia level at 30 mg/kg, subcutaneously after 3 days relative to control. The format is functional. The settings on record: route subcutaneous. Put shortly: as §1
Series [7] relates to Plasmodium berghei. Kind of series: Antiplasmodial activity against Plasmodium berghei infected in NMRI mice (Mus musculus) assessed as survival rate at 30 mg/kg, perorally administered as single dose. Format: functional. The settings on record: route oral. In short, it runs like this:
as §1

In series [8] the test system is Plasmodium berghei. Briefly: Antiplasmodial activity against Plasmodium berghei infected in NMRI mice (Mus musculus) assessed as parasitaemia level at 46 mg/kg, perorally administered as 4 consecutive doses measured after 4 days post last dose relative to control. The format is functional. The note with it: route oral.
Series [9] concerns Plasmodium berghei. Kind of series: Antiplasmodial activity against Plasmodium berghei infected in NMRI mice (Mus musculus) assessed as survival rate at 30 mg/kg, subcutaneously administered as single dose. The format is functional. The settings on record: route subcutaneous. Put shortly: as §1
Series [10] relates to Plasmodium falciparum. Kind of series: Antiplasmodial activity against chloroquine-sensitive Plasmodium falciparum D6 early trophozoites infected in NMRI mice (Mus musculus) RBC assessed as inhibition of hemozoin formation at 10 nM after 24 hrs by microscopic analysis. Format: functional, organism-based. In short, it runs like this:
as §2

Series [11] concerns Plasmodium falciparum. Kind of series: Antiplasmodial activity against chloroquine-resistant Plasmodium falciparum Dd2 early trophozoites infected in NMRI mice (Mus musculus) RBC assessed as inhibition of hemozoin formation at 50 nM after 24 hrs by microscopic analysis. The format is functional, organism-based. In short, it runs like this: (§3)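 D6 and Dd2 cultures synchronized to ring stage with 5% sorbitol, suspended at 1% hematocrit and exposed to drug (from 1 mM stock) for 24 h at 37 °C under 5% O2/5% CO2/90% N2. Giemsa-stained smears examined by microscopy for hemozoin, parasitemia and parasite morphology.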

Series [12] has as its system Plasmodium falciparum. Briefly: Inhibition of hemozoin formation in early trophozoites of chloroquine-sensitive Plasmodium falciparum D6 infected in RBC assessed as enlarged digestive vacuole at 100 nM after 24 hrs by microscopic analysis. The format is functional, organism-based. Put shortly: as §2
Series [13] deals with Plasmodium falciparum. Kind of series: Antiplasmodial activity against chloroquine-resistant Plasmodium falciparum Dd2 early trophozoites infected in NMRI mice (Mus musculus) RBC assessed as inhibition of hemozoin formation at 10 nM after 24 hrs by microscopic analysis. The format is functional, organism-based. Put shortly:
as §3

In series [14] the test system is Plasmodium berghei. Kind of series: Antiplasmodial activity against Plasmodium berghei infected in NMRI mice (Mus musculus) assessed as parasitaemia level at 30 mg/kg, perorally administered as 4 consecutive doses measured after 3 days post last dose relative to control. The note with it: route oral. Format: functional. Put shortly:
as §1

For series [15], the system named is Plasmodium falciparum. Briefly: Antiplasmodial activity against synchronized chloroquine-resistant Plasmodium falciparum Dd2 infected in NMRI mice (Mus musculus) RBC assessed as inhibition of hemozoin formation at 100 nM after 24 hrs by colorimetric analysis. The format is functional, organism-based. In short, it runs like this: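 Sorbitol-synchronized D6 and Dd2 cultures at 1% hematocrit were drug-treated for 24 h at 37 °C. Parasites were freed by freeze-thaw and saponin/Triton lysis buffer (37 °C, 30 min). Hemozoin was pelleted at 215,000 g, washed with acetone and PBS, then dissolved in 0.2 N NaOH. Heme was quantified by A400 (ε 91,000 cm-1M-1) per parasitized erythrocyte. Baseline was taken from 0 h culture.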

Series [16] is described as follows: Inhibition of beta-hematin formation after 24 hrs. The format is functional. In short, it runs like this: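 40 µM heme in 0.67 M sodium acetate pH 4.8 with 0.0005 g/L Tween20, compound at 0–1000 µM. Incubated 24 h at 37 °C in the dark, then read at 415/630 nm. IC50 taken as (Dmax − Dinitial)/2. Duplicate assays, run twice.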
Series [17] has as its system Plasmodium falciparum. Kind of series: Ratio of compound IC50 to chloroquine IC50 for chloroquine-resistant Plasmodium falciparum 7G8. The format is functional.
Series [18] concerns Plasmodium falciparum. Kind of series: Ratio of compound IC50 to chloroquine IC50 for chloroquine-sensitive Plasmodium falciparum D6. Format: functional.
Series [19] has as its system Plasmodium falciparum. Briefly: Ratio of compound IC50 to chloroquine IC50 for chloroquine-resistant Plasmodium falciparum Dd2. The format is functional.
Series [20] deals with Plasmodium berghei. Briefly: Antiplasmodial activity against Plasmodium berghei infected in NMRI mice (Mus musculus) assessed as survival rate at 44 mg/kg, perorally administered as 4 consecutive doses measured post last dose. The format is functional. The settings on record: route oral. Put shortly:
as §1

The target in the next series is Heme. Kind of series: Binding affinity to heme after 4 hrs by equilibrium binding assay. In short, it runs like this:
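Heme stock in NaOH, diluted to 5 µM in 100 mM phosphate buffer pH 5.7 and equilibrated 4 h. Optical titration by successive addition of compound, with pH held within ±0.05. Apparent dissociation constants from nonlinear least-squares fitting, assuming 2:1 heme:drug stoichiometry.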

For series [21], the system named is Plasmodium berghei. Briefly: Antiplasmodial activity against Plasmodium berghei infected in NMRI mice (Mus musculus) assessed as parasitaemia level at 44 mg/kg, perorally administered as 4 consecutive doses measured after 4 days post last dose relative to control. The format is functional. The note with it: route oral.
A short description of series [22]: Therapeutic index, ratio of IC50 for mice (Mus musculus) spleen lymphocytes to IC50 for chloroquine-resistant Plasmodium falciparum Dd2. The format is tissue-based. The note with it: read-out: Ratio IC50.

Active and inactive are the calls of the source. The calls are words filed in the database; no cut-off is given here. Where only a bound is given, the exact number is not on record here.

As to `Clc1ccc2c(NCCCN3CCC(NC(c4ccccn4)c4ccccn4)CC3)ccnc2c1` [DM-1157], the inhibition result with Plasmodium falciparum [1], with Plasmodium falciparum [5], in the series on Plasmodium falciparum [10], with Plasmodium falciparum [11], in the series on Plasmodium falciparum [12] and with Plasmodium falciparum [13] was “Active” each time. The inhibition result in the series with Plasmodium falciparum [15] was “Active”. In addition, the Activity is listed as 94% in the series with Plasmodium berghei [2]; “Non-toxic” in the series with Mus musculus; 99.3% in the series with Plasmodium berghei [6]; over 99.9% in the series on Plasmodium berghei [8]; over 99.9% with Plasmodium berghei [14]. The Survival came out at 27 days in the series with Plasmodium berghei [3], 30 days in the series on Plasmodium berghei [4], 7 days with Plasmodium berghei [7] and 9 days in the series with Plasmodium berghei [9].
Consider `Clc1ccc2c(NCCN3CCC(NC(c4ccccn4)c4ccccn4)CC3)ccnc2c1`, for which inhibition in series [16] was half-maximal at 2000 nM (IC50). The figures for the “Ratio IC50” value in the series on Plasmodium falciparum [17], with Plasmodium falciparum [18] and with Plasmodium falciparum [19] were 7.4, 1.1 and 3.9, respectively. In addition, in the series on Plasmodium berghei [20], the Survival is over 30 days. Further, the affinity on Heme, expressed as Kd, was 1000 nM. Further, in the series with Plasmodium berghei [21], the Activity is recorded as over 99.9%. Besides, in series [22], the selectivity ratio is 7310.

These data come from ChEMBL document CHEMBL1250478 (J Med Chem, 2010).
